The source made the active and inactive calls. The calls are words filed in the database; no cut-off is given here.
Columns and labels:
[1] = target: T1, Adenosine receptor A2b (Homo sapiens, UniProt P29275); test: Binding affinity to human wild type adenosine A2B receptor expressed in Expi293F cells assessed as dissociation constant by surface plasmon resonance assay
T1 sequence (P29275 whole entry): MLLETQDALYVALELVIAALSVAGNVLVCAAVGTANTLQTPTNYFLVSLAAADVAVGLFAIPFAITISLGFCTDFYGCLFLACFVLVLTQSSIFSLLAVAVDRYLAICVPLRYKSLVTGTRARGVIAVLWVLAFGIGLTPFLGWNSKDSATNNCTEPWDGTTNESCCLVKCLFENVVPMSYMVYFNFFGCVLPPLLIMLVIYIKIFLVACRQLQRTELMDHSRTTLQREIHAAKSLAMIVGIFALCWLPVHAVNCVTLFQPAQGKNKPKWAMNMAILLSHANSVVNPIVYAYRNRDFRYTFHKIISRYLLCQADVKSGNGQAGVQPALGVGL

[2] = target: T2, Adenosine receptor A2b (Homo sapiens) (UniProt P29275); test: Binding affinity to human wild type adenosine A2B receptor expressed in Expi293F cells assessed as affinity off-rate by surface plasmon resonance assay
T2 sequence (whole entry): T1 sequence (P29275 whole entry)

[3] = target: T1, Adenosine receptor A2b; test: Binding affinity to human wild type adenosine A2B receptor expressed in Expi293F cells assessed as inhibition constant by surface plasmon resonance assay
[4] = target: T1, Adenosine receptor A2b; test: Binding affinity to human wild type adenosine A2B receptor expressed in Expi293F cells assessed as affinity on-rate by surface plasmon resonance assay
[5] = target: T3, Adenosine receptor A1 (Homo sapiens, UniProt P30542); test: Binding affinity to human wild type adenosine A1 receptor expressed in Expi293F cells assessed as dissociation constant by surface plasmon resonance assay
T3 sequence (P30542 whole entry): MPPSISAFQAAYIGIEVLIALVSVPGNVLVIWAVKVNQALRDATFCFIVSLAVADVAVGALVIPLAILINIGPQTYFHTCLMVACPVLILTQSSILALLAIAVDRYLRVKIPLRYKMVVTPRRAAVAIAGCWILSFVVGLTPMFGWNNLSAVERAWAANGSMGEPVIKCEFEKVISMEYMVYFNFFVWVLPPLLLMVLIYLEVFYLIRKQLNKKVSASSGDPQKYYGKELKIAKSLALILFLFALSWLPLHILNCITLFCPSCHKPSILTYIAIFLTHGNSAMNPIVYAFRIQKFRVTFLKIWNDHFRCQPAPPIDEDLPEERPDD

[6] = target: T4, Adenosine receptor A3 (Homo sapiens, UniProt P0DMS8); test: (§1) Binding affinity to human wild type adenosine A3 receptor expressed in Expi293F cells assessed as dissociation constant by surface plasmon resonance assay
T4 sequence (P0DMS8 whole entry): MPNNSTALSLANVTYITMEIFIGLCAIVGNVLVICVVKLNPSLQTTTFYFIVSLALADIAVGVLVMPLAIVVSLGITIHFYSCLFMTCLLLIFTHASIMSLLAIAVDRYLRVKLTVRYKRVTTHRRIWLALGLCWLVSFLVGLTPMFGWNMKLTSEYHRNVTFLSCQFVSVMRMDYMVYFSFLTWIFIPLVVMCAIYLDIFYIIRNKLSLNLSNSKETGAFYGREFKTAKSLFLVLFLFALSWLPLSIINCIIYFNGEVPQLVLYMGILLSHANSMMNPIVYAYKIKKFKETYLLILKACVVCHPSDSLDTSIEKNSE

[7] = target: T5, Adenosine receptor A2a (Homo sapiens, UniProt P29274); test: Binding affinity to human wild type adenosine A2A receptor expressed in Expi293F cells assessed as dissociation constant by surface plasmon resonance assay
[8] = target: T5, Adenosine receptor A2a; test: Antagonist activity at human adenosine A2A receptor expressed in HEK293T cells assessed as inhibition of EC20 concentration of NECA-induced cAMP accumulation by GloSensor cAMP accumulation assay; format: functional, cell-based; settings: filed as antagonist
How it was run: (§2)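 HEK293T cells expressing A2A, GloSensor luciferase cAMP read-out; concentration–response curves run against EC20 NECA (3 nM). Data as % of maximum NECA response; mean ± SEM of at least three independent experiments in technical duplicate. Maximum tested concentration 0.63 mM where compound supply was limited; compounds also checked in cells lacking transfected A2A.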

[9] = target: T5, Adenosine receptor A2a; test: Antagonist activity at human adenosine A2A receptor expressed in HEK293T cells assessed as inhibition of EC20 concentration of NECA-induced cAMP accumulation at higher concentration by GloSensor cAMP accumulation assay; format: functional, cell-based; settings: filed as antagonist; how it was run: as §2
[10] = target: T6, Adenosine receptor A1 (Homo sapiens) (UniProt P30542); test: Binding affinity to human wild type adenosine A1 receptor expressed in Expi293F cells assessed as affinity off-rate by surface plasmon resonance assay
T6 sequence (whole entry): T3 sequence (P30542 whole entry)

[11] = target: T6, Adenosine receptor A1 (Homo sapiens); test: Binding affinity to human wild type adenosine A1 receptor expressed in Expi293F cells assessed as affinity on-rate by surface plasmon resonance assay
[12] = target: T5, Adenosine receptor A2a; test: Antagonist activity at human adenosine A2A receptor expressed in HEK293T cells assessed as inhibition of 500 nM NECA-induced cAMP accumulation by GloSensor cAMP accumulation assay; settings: filed as antagonist
[13] = target: T5, Adenosine receptor A2a; test: Antagonist activity at human adenosine A2A receptor expressed in HEK293T cells assessed as inhibition of EC20 concentration of NECA-induced cAMP accumulation by measuring fold change in potency by GloSensor cAMP accumulation assay; format: functional, cell-based; settings: filed as antagonist
[14] = target: T5, Adenosine receptor A2a; test: Antagonist activity at human adenosine A2A receptor expressed in HEK293T cells assessed as inhibition of NECA-induced Gs short protein activation by TRUPATH assay; format: functional, cell-based
[15] = target: T5, Adenosine receptor A2a; test: Allosteric modulator activity at human adenosine A2A receptor expressed in HEK293T cells assessed as stimulation of NECA-induced cAMP accumulation by GloSensor cAMP accumulation assay; format: functional, cell-based; settings: filed as positive allosteric modulator
How it was run: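 GloSensor cAMP accumulation in HEK293T cells transiently expressing A2A; compound tested for modulation of NECA-stimulated cAMP (EC80 and EC20 NECA), concentrations up to 30 μM. Data as % of maximum NECA response; mean ± SEM of three to four experiments in at least duplicate.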

[16] = system: HEK-293T; test: Effect on cAMP accumulation in HEK293T cells by GloSensor cAMP accumulation assay; format: functional, cell-based; settings: Homo sapiens
How it was run: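 HEK293T cells transiently expressing the A2A receptor, with a GloSensor luciferase cAMP read-out. Compound concentration series were tested against NECA at EC80 (500 nM) or EC20 (3 nM), and for agonist activity alone. Cells lacking transfected A2A served as control. Responses are expressed as a percentage of the maximum NECA response, as mean ± SEM of at least three independent experiments in technical duplicate.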

[17] = target: T5, Adenosine receptor A2a; test: Binding affinity to human wild type adenosine A2A receptor expressed in Expi293F cells assessed as inhibition constant taken from literature
[18] = target: T7, Adenosine receptor A3 (Homo sapiens) (UniProt P0DMS8); test: Binding affinity to human wild type adenosine A3 receptor expressed in Expi293F cells assessed as affinity off-rate by surface plasmon resonance assay
T7 sequence (whole entry): T4 sequence (P0DMS8 whole entry)

[19] = target: T1, Adenosine receptor A2b; test: Binding affinity to human wild type adenosine A2B receptor expressed in Expi293F cells assessed as affinity on-rate by surface plasmon resonance assay
[20] = target: T5, Adenosine receptor A2a; test: Antagonist activity at human adenosine A2A receptor expressed in HEK293T cells assessed as inhibition of EC20 concentration of NECA-induced cAMP accumulation at 0.63 mM by GloSensor cAMP accumulation assay; format: functional, cell-based; settings: filed as antagonist; how it was run: as §2
[21] = target: T3, Adenosine receptor A1; test: Binding affinity to human wild type adenosine A1 receptor expressed in Expi293F cells assessed as affinity on-rate by surface plasmon resonance assay
[22] = target: T7, Adenosine receptor A3 (Homo sapiens); test: as §1
[23] = target: T7, Adenosine receptor A3 (Homo sapiens); test: Binding affinity to human wild type adenosine A3 receptor expressed in Expi293F cells assessed as affinity on-rate by surface plasmon resonance assay
[24] = target: Glycogen synthase kinase-3 alpha (Homo sapiens, UniProt P49840); test: Inhibition of recombinant human GSKalpha
Sequence of Glycogen synthase kinase-3 alpha (P49840 whole entry): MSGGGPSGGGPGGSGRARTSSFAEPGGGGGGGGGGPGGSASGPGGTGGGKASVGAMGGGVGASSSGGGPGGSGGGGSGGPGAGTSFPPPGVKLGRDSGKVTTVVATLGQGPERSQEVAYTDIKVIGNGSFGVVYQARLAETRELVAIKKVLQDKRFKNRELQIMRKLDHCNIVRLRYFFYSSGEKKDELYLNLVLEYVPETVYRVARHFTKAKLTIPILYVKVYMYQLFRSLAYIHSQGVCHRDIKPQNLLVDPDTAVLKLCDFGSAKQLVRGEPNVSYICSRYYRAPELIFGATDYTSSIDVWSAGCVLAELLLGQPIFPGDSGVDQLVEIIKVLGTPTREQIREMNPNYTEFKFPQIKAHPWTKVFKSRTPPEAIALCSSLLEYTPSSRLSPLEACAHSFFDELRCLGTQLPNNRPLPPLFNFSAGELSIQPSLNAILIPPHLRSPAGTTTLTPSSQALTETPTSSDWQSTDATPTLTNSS

T5 sequence (P29274 whole entry): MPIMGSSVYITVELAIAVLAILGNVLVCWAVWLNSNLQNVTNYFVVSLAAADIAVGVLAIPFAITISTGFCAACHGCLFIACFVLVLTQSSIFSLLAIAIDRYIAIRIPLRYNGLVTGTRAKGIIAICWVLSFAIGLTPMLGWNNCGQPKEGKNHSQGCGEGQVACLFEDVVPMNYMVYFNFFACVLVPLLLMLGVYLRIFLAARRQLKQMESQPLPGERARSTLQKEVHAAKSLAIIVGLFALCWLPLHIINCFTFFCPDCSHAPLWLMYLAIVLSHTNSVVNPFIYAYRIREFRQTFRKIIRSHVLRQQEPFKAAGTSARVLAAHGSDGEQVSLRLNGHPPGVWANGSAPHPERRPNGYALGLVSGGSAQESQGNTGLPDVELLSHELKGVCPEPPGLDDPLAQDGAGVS

SMILES: N#Cc1c(N)nc(SCc2ncc[nH]2)c(C#N)c1-c1ccc(O)cc1
- Kd [1]: 0.0782 µM
- K [2]: 0.0086 s⁻¹
- Ki [3]: 0.012 µM
- ka [4]: 1.1 10^5/M/s

SMILES: O=C(Nc1ccccc1)Nc1ccccn1
- Kd [1]: 43.3 µM
- Kd [5]: 41 µM
- Kd [6]: 52 µM
- Kd [7]: 50.9 µM

SMILES: Nc1nc(-c2ccccc2)ns1
- Kd [1]: 60.7 µM
- Kd [5]: 51.7 µM
- Kd [6]: 50.7 µM
- Kd [7]: 130 µM

SMILES: Nc1nc(N)nc(-c2ccccc2)n1 [BENZOGUANAMINE]
- Kd [1]: 107 µM
- Activity [8]: Active
- Kd [5]: 2.21 µM
- Kd [6]: 104 µM
- Kd [7]: 1.5 µM

SMILES: CS(=O)(=O)c1ccc(C(=O)Nc2cccc(Cl)c2)cc1
- Kd [1]: 19.3 µM
- Kd [5]: 7.6 µM
- Kd [6]: 18 µM
- Kd [7]: 13.5 µM
- Activity [9]: Active

SMILES: Nc1ccc2nnc(-c3ccccc3)n2n1
- Kd [1]: 120 µM
- Activity [8]: Active
- Kd [5]: 22.9 µM
- Kd [6]: 160 µM
- Kd [7]: 1.11 µM

SMILES: Nc1nc(N)c2nccnc2n1
- Kd [7]: 9.6 µM

SMILES: O=C1NC(=O)C(c2cccc(Cl)c2)=C1Nc1ccc(O)c(Cl)c1
- Kd [5]: 2.21 µM
- K [10]: 0.27 s⁻¹
- K [11]: 1.21 10^5/M/s
- Kd [7]: 0.11 µM
- Activity [12]: Active
- Activity [13]: Active

SMILES: NC(=O)c1ncoc1-c1ccccc1
- Kd [7]: 31.8 µM

SMILES: O=C(Nc1ccc2ccccc2n1)c1ccco1
- Kd [1]: 123 µM
- Kd [5]: 59 µM
- Kd [6]: 56 µM
- Kd [7]: 40 µM
- IC50 [14]: 0.166 µM

SMILES: Cn1c(=O)[nH]c2ccccc2c1=O
- Kd [1]: 148 µM
- Kd [5]: 34.3 µM
- Kd [6]: 18.9 µM
- Kd [7]: 28.8 µM

SMILES: O=c1cc(NCc2ccccc2)nc2ccccn12
- Kd [1]: 199 µM
- Kd [5]: 154 µM
- Kd [6]: 200 µM
- Kd [7]: 131 µM

SMILES: Nc1nncc(-c2ccc(Br)cc2)n1
- Kd [5]: 1.1 µM
- Kd [7]: 50 µM
- Activity [9]: Active

SMILES: CC(C)NC(=O)c1cc(-c2ccccc2)[nH]n1
- Kd [1]: 196 µM
- Kd [5]: 70 µM
- Kd [6]: 80 µM
- Kd [7]: 49 µM
- Activity [9]: Active

SMILES: Nc1nsc(-c2ccc(Cl)cc2)n1
- Kd [1]: 45 µM
- Activity [15]: Active
- Kd [5]: 20.7 µM
- Kd [6]: 36.5 µM
- Kd [7]: 21.8 µM
- Activity [13]: Active

SMILES: CCNC(=O)[C@H]1O[C@@H](n2cnc3c(N)ncnc32)[C@H](O)[C@@H]1O
- Activity [16]: Active

SMILES: Nc1nc(Nc2ccccc2)nc2c1ncn2[C@@H]1O[C@H](CO)[C@@H](O)[C@H]1O
- Kd [7]: 0.0091 µM
- Ki [17]: 0.076 µM

SMILES: Oc1ncnc2[nH]ncc12 [ALLOPURINOL]
- Kd [7]: 77 µM

SMILES: Fc1ccc(-c2nn3ccccc3c2-c2ccncc2)cc1 [GW434756X]
- K [18]: 0.041 s⁻¹
- Kd [1]: 0.28 µM
- Kd [5]: 0.00605 µM
- K [10]: 0.01 s⁻¹
- K [11]: 1.63 10^6/M/s
- ka [19]: 1.52 10^5/M/s
- Kd [6]: 0.74 µM
- Kd [7]: 8.9 µM
- Activity [12]: Active
- Activity [20]: Active
- ka [4]: 1.52 10^5/M/s

SMILES: Cc1nn(-c2ccccc2)nc1C(N)=O
- Kd [1]: 140 µM
- Kd [5]: 78 µM
- Kd [6]: 101 µM
- Kd [7]: 410 µM

SMILES: CC(C)n1ncc2cc(C(=O)NCc3ccco3)cnc21
- Kd [1]: 80 µM
- Kd [5]: 27 µM
- Kd [6]: 400 µM
- Kd [7]: 210 µM

SMILES: O[C@H]1CC[C@H](Nc2nc(-c3ccccc3)nc3[nH]ccc23)CC1
- Kd [5]: 0.00546 µM
- K [10]: 0.0034 s⁻¹
- K [11]: 6.27 10^5/M/s
- ka [21]: 6.27 10^5/M/s

SMILES: O=C(Nc1n[nH]c2nc(-c3ccco3)c(Br)cc12)C1CC1
- K [18]: 0.041 s⁻¹
- Kd [5]: 2.12 µM
- K [10]: 0.09 s⁻¹
- K [11]: 4.25 10^4/M/s
- Kd [7]: 0.56 µM
- Activity [13]: Active

SMILES: Nc1nsc(-c2ccccc2)n1
- Kd [1]: 108 µM
- Kd [5]: 122 µM
- Kd [6]: 102 µM
- Kd [7]: 139 µM

SMILES: COc1cc(/C=N/Nc2ncnc3c2cnn3-c2ccccc2)ccc1O
- Kd [5]: 1.21 µM
- K [10]: 0.06 s⁻¹
- K [11]: 5.33 10^4/M/s
- Activity [22]: Active
- Activity [7]: Active
- Activity [23]: Active
- Activity [13]: Active
- IC50 [24]: 0.1 µM

SMILES: O=C(NCc1ccccc1)c1ccc2nonc2c1
- Kd [1]: 22 µM
- Kd [5]: 92 µM
- Kd [6]: 180 µM
- Kd [7]: 100 µM
